24 compounds from ChEMBL document CHEMBL3421623 (J Med Chem, 2015) can be followed below.

Data set [1] concerns the target T1, Estrogen receptor beta (Homo sapiens, UniProt Q92731). As to the kind of experiment: Displacement of fluorescein-labeled ES2 from human recombinant ERbeta receptor after 2 hrs by fluorescence polarization assay. In a few lines: (§1)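 Fluorescence polarization competition. Compound in methanol or DMSO mixed with ES2 screening buffer (100 mM potassium phosphate, 100 μg/mL BGG, 0.02% NaN₃). Preformed complex added to final 9 nM ES2 with 30 nM ER-α or 20 nM ER-β. Polarization expressed as % of vehicle control; EC50 from one-site competition fit.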

Another data set addresses T2, Aromatase (Homo sapiens, UniProt P11511).
T2 sequence (P11511 whole entry): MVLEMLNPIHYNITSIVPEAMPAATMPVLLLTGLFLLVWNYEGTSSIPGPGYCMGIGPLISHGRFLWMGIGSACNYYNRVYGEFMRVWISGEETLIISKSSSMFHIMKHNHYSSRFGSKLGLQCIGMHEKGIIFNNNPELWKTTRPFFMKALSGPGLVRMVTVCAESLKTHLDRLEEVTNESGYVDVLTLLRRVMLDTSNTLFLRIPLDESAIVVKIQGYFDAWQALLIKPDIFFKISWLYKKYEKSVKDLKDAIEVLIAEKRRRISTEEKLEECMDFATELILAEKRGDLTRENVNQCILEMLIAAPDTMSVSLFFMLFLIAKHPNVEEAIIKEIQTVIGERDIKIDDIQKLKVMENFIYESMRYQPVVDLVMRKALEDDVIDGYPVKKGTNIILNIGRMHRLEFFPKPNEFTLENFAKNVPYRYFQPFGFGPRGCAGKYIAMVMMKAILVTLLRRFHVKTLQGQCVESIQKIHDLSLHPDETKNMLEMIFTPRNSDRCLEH
In words: Inhibition of human recombinant aromatase using 7-methoxy-trifluoromethylcoumarin as substrate assessed as formation of fluorescent metabolite after 30 mins by fluorescence assay. Particulars: for inhibition (INH): human, 0.5 h. The gist of the method: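 Recombinant human CYP19 with MFC substrate, converted to fluorescent HFC, in 0.1 M potassium phosphate pH 7.4. NADPH-regenerating mix (NADP⁺, MgCl₂, glucose-6-phosphate, G6PDH); compound prewarmed 10 min at 37 °C, then 30 min reaction stopped with Tris base in acetonitrile. Activity as % of vehicle control; IC50 from one-site competition fit; Ki from Lineweaver–Burk data by nonlinear regression.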

A further data set concerns the target T3, Estrogen receptor (Homo sapiens, UniProt P03372).
T3 sequence (P03372 whole entry): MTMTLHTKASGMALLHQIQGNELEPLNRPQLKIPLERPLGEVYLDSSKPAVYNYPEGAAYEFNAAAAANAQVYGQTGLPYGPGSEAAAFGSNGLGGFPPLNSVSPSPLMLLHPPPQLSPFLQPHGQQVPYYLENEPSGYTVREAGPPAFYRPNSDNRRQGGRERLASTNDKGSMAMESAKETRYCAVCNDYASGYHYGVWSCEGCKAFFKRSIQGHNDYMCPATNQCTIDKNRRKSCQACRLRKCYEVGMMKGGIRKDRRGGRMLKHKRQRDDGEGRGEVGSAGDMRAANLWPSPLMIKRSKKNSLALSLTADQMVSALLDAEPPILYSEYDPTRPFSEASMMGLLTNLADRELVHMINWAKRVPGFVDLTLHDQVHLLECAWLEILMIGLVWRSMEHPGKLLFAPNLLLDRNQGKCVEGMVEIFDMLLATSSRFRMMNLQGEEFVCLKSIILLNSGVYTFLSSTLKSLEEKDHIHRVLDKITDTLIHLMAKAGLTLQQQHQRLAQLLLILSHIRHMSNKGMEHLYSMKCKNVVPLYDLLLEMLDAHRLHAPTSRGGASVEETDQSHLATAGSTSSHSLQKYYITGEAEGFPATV
As to the kind of experiment: Displacement of fluorescein-labeled ES2 from human recombinant ERalpha receptor after 2 hrs by fluorescence polarization assay. The gist of the method: as §1

Data set [2] has as its target T4, Estrogen receptor (Homo sapiens) (UniProt P03372).
T4 sequence (whole entry): T3 sequence (P03372 whole entry)
As to the kind of experiment: Antiestrogenic effect at estrogen receptor in human MCF7 cells assessed as inhibition of E2-induced progesterone receptor mRNA expression at 1000 nM after 24 hrs by real time quantitative PCR. Type of data set: cell-based. The arrangement: scale not given: the % may be the effect or the level left. The gist of the method: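 MCF-7 cells (10⁵/well) grown in MEM + 10% FBS at 37 °C, 5% CO₂, then preconditioned 72 h in charcoal-stripped FBS. Treated 24 h with 1 μM compound or vehicle (0.1% methanol) plus 10 nM E2 in MEM/10% charcoal-stripped FBS. PGR mRNA extracted after genomic DNA removal and quantified by qPCR (40 cycles, Ct). Reported as % of E2-alone expression (100%); 1 μM endoxifen as positive control.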

Data set [3] deals with T4, Estrogen receptor (Homo sapiens). As to the kind of experiment: Displacement of fluorescein-labeled ES2 from human recombinant ERalpha receptor at 100000 nM after 2 hrs by fluorescence polarization assay. The gist of the method: (§2)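 Same ES2 fluorescence polarization setup: 9 nM ES2 with 30 nM ER-α or 20 nM ER-β, in phosphate/BGG buffer, 2 h in the dark. Each compound tested at a single 100000 nM and reported as percent ER competition versus vehicle control. Compounds were E/Z isomer mixtures (mostly 1:1). Mean of at least three experiments.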
On the technique in general: In fluorescence polarisation assays a small probe gives low polarisation when free and higher when bound to something large.

The target of data set [4] is T1, Estrogen receptor beta. In words: Displacement of fluorescein-labeled ES2 from human recombinant ERbeta receptor at 100000 nM after 2 hrs by fluorescence polarization assay. The gist of the method: as §2

Structures are written as SMILES.

What is called EC50 is the midpoint of the concentration-response curve. A word on the IC50: it is the concentration that gives 50% inhibition.

T1 sequence (Q92731 whole entry): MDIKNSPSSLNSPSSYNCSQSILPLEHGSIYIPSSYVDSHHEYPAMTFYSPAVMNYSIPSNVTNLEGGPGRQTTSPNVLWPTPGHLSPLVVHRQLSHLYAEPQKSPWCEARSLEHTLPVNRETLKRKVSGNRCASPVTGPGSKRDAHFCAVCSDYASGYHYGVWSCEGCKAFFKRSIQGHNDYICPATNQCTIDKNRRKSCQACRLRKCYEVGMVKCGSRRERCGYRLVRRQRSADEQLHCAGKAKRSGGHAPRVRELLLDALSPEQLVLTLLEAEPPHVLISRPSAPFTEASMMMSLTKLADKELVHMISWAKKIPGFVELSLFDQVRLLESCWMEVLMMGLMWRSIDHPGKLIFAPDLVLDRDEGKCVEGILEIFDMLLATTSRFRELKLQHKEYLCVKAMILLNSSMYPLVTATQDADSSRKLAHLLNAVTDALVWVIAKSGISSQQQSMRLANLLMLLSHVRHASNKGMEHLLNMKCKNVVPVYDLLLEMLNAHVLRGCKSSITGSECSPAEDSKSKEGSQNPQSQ

`CCC(CC)=C(c1ccc(O)cc1)c1ccc(OCCN)cc1`: the half-maximal effective concentration (EC50) worked out at 202 nM on Estrogen receptor beta [1] and 277 nM at Estrogen receptor. For the same compound, the IC50 on Aromatase came to 1320 nM.
For the compound `NCCOc1ccc(C(=C(c2ccccc2)c2ccccc2)c2ccc(O)cc2)cc1`, the values for the EC50 on Estrogen receptor beta [1] and on Estrogen receptor were 478 nM and 653 nM, respectively. The IC50 at Aromatase came out at 1930 nM.
On to `NCCOc1ccc(/C(=C(/Cn2cnnc2)c2ccccc2)c2ccc(O)cc2)cc1`, for which the EC50 at Estrogen receptor beta [1] came out at 47.7 nM; at Estrogen receptor it was 56.5 nM. For the same compound, the Activity in data set [2] is 47%. Also, on Aromatase, the IC50 stood at 715 nM.
For `NCCOc1ccc(/C(=C(\Cn2cnnc2)c2ccccc2)c2ccc(O)cc2)cc1`, in that order: 57.5 nM, 176 nM, 44% and 699 nM.
As to `CC/C(=C(/c1ccc(O)cc1)c1ccc(OCCN)cc1)c1ccc(F)cc1` (mixture of isomers), the figures for the concentration giving a half-maximal response (EC50) on Estrogen receptor beta [1] and at Estrogen receptor were 49.2 nM and 87.8 nM, respectively. Moreover, the Activity in data set [2] amounted to 42%. The IC50 on Aromatase worked out at 1020 nM.
`CC/C(=C(/c1ccccc1)c1ccc(OCCN)cc1)c1ccccc1` (mixture of isomers): the Activity (in data set [3]; on Estrogen receptor beta [4]) was 0% throughout. Moreover, at Aromatase, the IC50 was found to be 913 nM.
With `CC/C(=C(/c1ccc(N)cc1)c1ccc(OCCN)cc1)c1ccccc1` (mixture of isomers), the EC50 amounted to 182 nM on Estrogen receptor beta [1] and 274 nM at Estrogen receptor. For the same compound, the half-inhibitory concentration (IC50) at Aromatase was found to be 53.1 nM.
In the case of `CC/C(=C(/c1ccc(N)cc1)c1ccc(OCCN)cc1)c1ccc(O)cc1` (mixture of isomers), the EC50 on Estrogen receptor beta [1] was determined as 49.9 nM; at Estrogen receptor, 144 nM. Besides, on Aromatase, the IC50 turned out to be 48.1 nM.
`NCCOc1ccc(/C(=C/c2ccccc2)c2ccc(O)cc2)cc1` (mixture of isomers): the concentration giving a half-maximal response (EC50) on Estrogen receptor beta [1] stood at 19.5 nM; on Estrogen receptor, 1050 nM. Moreover, the concentration for half-maximal inhibition (IC50) on Aromatase worked out at 6290 nM.
For `C/C(=C(/c1ccc(O)cc1)c1ccc(OCCN)cc1)c1ccccc1` (mixture of isomers) the same measures were 27.8 nM, 675 nM and 337 nM.
For `NCCOc1ccc(/C(=C(\CCCl)c2ccccc2)c2ccc(O)cc2)cc1` (mixture of isomers), in that order: 52 nM, 265 nM and 143 nM.
For `CCC/C(=C(/c1ccc(O)cc1)c1ccc(OCCN)cc1)c1ccccc1` (mixture of isomers), in that order: 36.5 nM, 384 nM and 261 nM.
`CC(C)/C(=C(/c1ccc(O)cc1)c1ccc(OCCN)cc1)c1ccccc1` (mixture of isomers): the Activity in data set [3] is 54%; at Estrogen receptor beta [4] it was 68%. For the same compound, on Aromatase, the IC50 turned out to be 328 nM.
For `N#CC/C(=C(/c1ccc(O)cc1)c1ccc(OCCN)cc1)c1ccccc1` (mixture of isomers), in that order: 48%, 64% and 48.9 nM.
For `NCCOc1ccc(/C(=C(\Cn2ccnc2)c2ccccc2)c2ccc(O)cc2)cc1` (mixture of isomers) the same measures were 59%, 74% and 16.9 nM.
With `NCCOc1ccc(/C(=C(\Cn2cncn2)c2ccccc2)c2ccc(O)cc2)cc1` (mixture of isomers), the concentration for a half-maximal effect (EC50) at Estrogen receptor beta [1] was 519 nM; at Estrogen receptor it was 290 nM. In data set [2], the Activity was 47%. Moreover, the concentration for half-maximal inhibition (IC50) on Aromatase stood at 174 nM.
Consider `NCCOc1ccc(/C(=C2\CCc3ccccc32)c2ccc(O)cc2)cc1` (mixture of isomers), for which the EC50 at Estrogen receptor beta [1] turned out to be 1350 nM; at Estrogen receptor it was 3180 nM. Moreover, on Aromatase, the half-inhibitory concentration (IC50) is 493 nM.
`CC/C(=C(/c1ccc(O)cc1)c1ccc(OCCO)cc1)c1ccccc1` (mixture of isomers): the values for the Activity (in data set [3]; on Estrogen receptor beta [4]) were 62% and 56%, respectively. In addition, on Aromatase, the IC50 came out at 30500 nM.
For `CC/C(=C(/c1ccc(O)cc1)c1ccc(OCC(=O)O)cc1)c1ccccc1` (mixture of isomers) the same measures were 55%, 57% and 3680 nM.
Consider `CC/C(=C(/c1ccc(O)cc1)c1ccc(OCCBr)cc1)c1ccccc1` (mixture of isomers), for which the Activity (in data set [3]; on Estrogen receptor beta [4]) was 60% in each case. Also, the “inhibition (INH)” value on Aromatase is 20%.
Turning to `CC/C(=C(/c1ccc(O)cc1)c1ccc(OCCCl)cc1)c1ccccc1` (mixture of isomers), the Activity worked out at 62% in data set [3] and 40% on Estrogen receptor beta [4]. For the same compound, at Aromatase, the “inhibition (INH)” value is given as 27%.
`CC/C(=C(/c1ccc(O)cc1)c1ccc(OCCCN)cc1)c1ccccc1` (mixture of isomers): the concentration giving a half-maximal response (EC50) at Estrogen receptor beta [1] and at Estrogen receptor was 21.3 nM in each case. The Activity in data set [2] was 33%. Also, at Aromatase, the 50% inhibitory concentration (IC50) amounted to 1240 nM.
`CC/C(=C(/c1ccc(O)cc1)c1ccc(CCCN)cc1)c1ccccc1` (mixture of isomers): the results for the EC50 at Estrogen receptor beta [1] and at Estrogen receptor were 13.3 nM and 27.1 nM, respectively. For the same compound, the Activity in data set [2] came to 16%. Moreover, the concentration for half-maximal inhibition (IC50) on Aromatase stood at 7340 nM.
For `CC/C(=C(/c1ccc(O)cc1)c1ccc(CCCN)cc1)c1ccc(O)cc1` (mixture of isomers), in that order: 293 nM, 1920 nM, 6% and 491 nM.
